From ChEMBL document CHEMBL3797143, “Novel S1P1 receptor agonists - Part 5: From amino-to alkoxy-pyridines” (Eur J Med Chem, 2016)
Active and inactive are the calls of the source. The calls are words filed in the database; no cut-off is given here.

What was measured:
[1] = system: Rattus norvegicus; test: Decrease in peripheral blood lymphocyte count in Wistar rat at 10 mg/kg administered via oral gavage measured after 144 hrs; type: functional; design: scale not given: the % may be the effect or the level left
How it was run: (§1)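 Male Wistar rats (RccHan:WIST) were given 10 mg/kg orally by gavage in vehicle containing 5% DMSO. Blood drawn by sublingual vein puncture under isoflurane before dosing and at the listed times after dosing. Lymphocytes counted on a haematology analyser. Results are % change from baseline, mean of 6-8 animals.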

[2] = system: Rattus norvegicus; test: Time duration of maximum lymphocyte count reduction in Wistar rat at 10 mg/kg administered via oral gavage; type: functional
How it was run: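 Duration of action is the latest sampling time at which maximal lymphocyte-count reduction was still seen. Male Wistar rats received 10 mg/kg orally, and blood lymphocytes were counted before dosing and at 3, 6 and 24 h (later times in some cases). Mean of 6-8 animals.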

[3] = Plasma concentration in Wistar rat at 10 mg/kg administered via oral gavage measured after 96 hrs by LC-MS/MS analysis; type: ADME, organism-based
How it was run: (§2)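 Male Wistar rats received 10 mg/kg orally by gavage. Blood was drawn at the listed times into EDTA tubes, and plasma was prepared by centrifugation at 3000 g for 10 min at 4 °C. Limit of quantification 3 nM.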

[4] = Plasma concentration in Wistar rat at 10 mg/kg administered via oral gavage measured after 144 hrs by LC-MS/MS analysis; type: ADME, organism-based; how it was run: as §2
[5] = Plasma concentration in Wistar rat at 10 mg/kg administered via oral gavage measured after 6 hrs by LC-MS/MS analysis; type: ADME, organism-based; how it was run: as §2
[6] = Half life in Wistar rat at 10 mg/kg administered via oral gavage by LC-MS/MS analysis; type: ADME, organism-based; conditions: in vivo
How it was run: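 Oral half-life was calculated from plasma concentrations measured in the lymphocyte-count study, in which male Wistar rats received 10 mg/kg orally. Plasma was prepared from EDTA blood by centrifugation at 3000 g for 10 min at 4 °C.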

[7] = system: Rattus norvegicus; test: Decrease in peripheral blood lymphocyte count in Wistar rat at 10 mg/kg administered via oral gavage measured after 6 hrs; type: functional; design: scale not given: the % may be the effect or the level left; how it was run: as §1
[8] = Phototoxicity in Balb/c mouse 3T3 clone A31 cells assessed as AUC of UV spectra between 310 and 350 nm normalized to compound concentration at 0.05 to 100 uM preincubated for 1 hr followed by UVA irradiation measured after 24 hrs by neutral red uptake assay relative to control; type: functional
[9] = system: Rattus norvegicus; test: Decrease in peripheral blood lymphocyte count in Wistar rat at 10 mg/kg administered via oral gavage measured after 24 hrs; type: functional; design: scale not given: the % may be the effect or the level left; how it was run: as §1
[10] = Plasma concentration in Wistar rat at 10 mg/kg administered via oral gavage measured after 3 hrs by LC-MS/MS analysis; type: ADME, organism-based; how it was run: as §2
[11] = system: Rattus norvegicus; test: Decrease in peripheral blood lymphocyte count in Wistar rat at 10 mg/kg administered via oral gavage measured after 96 hrs; type: functional; design: scale not given: the % may be the effect or the level left; how it was run: as §1
[12] = Plasma concentration in Wistar rat at 10 mg/kg administered via oral gavage measured after 24 hrs by LC-MS/MS analysis; type: ADME, organism-based; how it was run: as §2
[13] = biological target: Sphingosine 1-phosphate receptor 3 (Homo sapiens, UniProt Q99500); test: Agonist activity at human recombinant S1PR3 expressed in CHO cell membranes incubated for 30 mins by [35S]GTPgammaS binding assay in presence of GDP; type: functional
How it was run: (§3)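 Membranes from CHO cells expressing recombinant human S1P1 or S1P3. Compounds were preincubated with membranes for 30 min at room temperature. Reaction stopped by filtration, membrane-bound 35S-GTPγS counted. Geometric mean of ≥3 independent runs.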

[14] = system: Rattus norvegicus; test: Decrease in peripheral blood lymphocyte count in Wistar rat at 10 mg/kg administered via oral gavage measured after 3 hrs; type: functional; design: scale not given: the % may be the effect or the level left; how it was run: as §1
[15] = Phototoxicity in Balb/c mouse 3T3 clone A31 cells assessed as inhibition of cell viability measured as photo irritancy factor at 0.05 to 100 uM preincubated for 1 hr followed by UVA irradiation measured after 24 hrs by neutral red uptake assay relative to control; type: functional
[16] = biological target: Sphingosine 1-phosphate receptor 1 (Homo sapiens, UniProt P21453); test: Agonist activity at human recombinant S1PR1 expressed in CHO cell membranes incubated for 30 mins by [35S]GTPgammaS binding assay in presence of GDP; type: functional; how it was run: as §3
[17] = Plasma concentration in Wistar rat at 10 mg/kg administered via oral gavage measured after 72 hrs by LC-MS/MS analysis; type: ADME, organism-based; how it was run: as §2
[18] = system: Rattus norvegicus; test: Decrease in peripheral blood lymphocyte count in Wistar rat at 10 mg/kg administered via oral gavage measured after 72 hrs; type: functional; how it was run: as §1
[19] = system: Rattus norvegicus; test: Decrease in peripheral blood lymphocyte count in Wistar rat at 10 mg/kg administered via oral gavage measured after 48 hrs; type: functional; design: scale not given: the % may be the effect or the level left; how it was run: as §1

Sphingosine 1-phosphate receptor 3, sequence (Q99500 whole entry): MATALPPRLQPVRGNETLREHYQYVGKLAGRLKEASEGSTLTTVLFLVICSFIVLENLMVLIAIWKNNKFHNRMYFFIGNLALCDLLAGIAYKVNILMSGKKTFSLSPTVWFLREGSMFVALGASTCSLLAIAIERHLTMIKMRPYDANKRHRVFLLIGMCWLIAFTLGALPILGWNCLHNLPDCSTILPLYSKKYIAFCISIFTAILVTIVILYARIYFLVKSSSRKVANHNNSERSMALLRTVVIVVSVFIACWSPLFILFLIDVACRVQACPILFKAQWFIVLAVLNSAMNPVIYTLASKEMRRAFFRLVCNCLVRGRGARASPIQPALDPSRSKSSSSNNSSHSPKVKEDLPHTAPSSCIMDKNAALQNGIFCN
Sphingosine 1-phosphate receptor 1, sequence (P21453 whole entry): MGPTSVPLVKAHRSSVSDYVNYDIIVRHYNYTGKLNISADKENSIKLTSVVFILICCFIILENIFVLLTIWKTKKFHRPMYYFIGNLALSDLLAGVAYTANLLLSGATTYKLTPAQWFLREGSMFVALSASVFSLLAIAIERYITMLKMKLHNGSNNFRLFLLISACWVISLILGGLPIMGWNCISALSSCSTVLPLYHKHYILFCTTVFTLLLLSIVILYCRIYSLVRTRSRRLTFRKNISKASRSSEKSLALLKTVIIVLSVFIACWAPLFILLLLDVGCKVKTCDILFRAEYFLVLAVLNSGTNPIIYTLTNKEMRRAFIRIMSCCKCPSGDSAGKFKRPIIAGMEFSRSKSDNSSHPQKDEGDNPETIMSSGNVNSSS

`CCc1cc(-c2noc(-c3cc(OC)nc(C4CCCC4)c3)n2)cc(C)c1OC[C@@H](O)CNC(=O)CO` showed an Activity [1] of 20%, a Time [2] of 24 h and a concentration at 96 h [3] of 68 nM. For the same compound, the concentration at 144 h [4] was 12 nM, the concentration at 6 h [5] was 1860 nM and the half-life [6] was 18 h. The Activity [7] was 65%, the Ratio [8] was 0.09 and the Activity [9] was 70%. For the same compound, the concentration at 3 h [10] was 2050 nM, the Activity [11] was 50% and the concentration at 24 h [12] was 1070 nM. For the same compound, the EC50 [13] was 71 nM, the Activity [14] was 62% and the Ratio [15] was 2.3.
`CCc1cc(-c2noc(-c3cc(OC)nc(C(CC)CC)c3)n2)cc(C)c1OC[C@@H](O)CNC(=O)CO` gave a Time [2] of 6 h, an EC50 [16] of 0.4 nM and a concentration at 6 h [5] of 470 nM. The half-life [6] was 9 h, the Activity [7] was 59% and the Ratio [8] was 0.05. For the same compound, the Activity [9] was 36%, the concentration at 72 h [17] was less than 3 nM and the Activity [18] was “Active”. The concentration at 3 h [10] was 750 nM, the concentration at 24 h [12] was 46 nM and the EC50 [13] was 96 nM. For the same compound, the Activity [14] was 59% and the Ratio [15] was 0.9.
Work on `CCc1cc(-c2noc(-c3cc(CC(C)C)nc(OC)c3)n2)cc(C)c1OC[C@@H](O)CNC(=O)CO` yielded a Time [2] of 48 h, an EC50 [16] of 0.3 nM and an Activity [19] of 59%. It also gave an Activity [7] of 59%, an Activity [9] of 66% and an EC50 [13] of 27 nM. It also gave an Activity [14] of 57%.
